Results: ChEMBL document CHEMBL1157745, “Structure-based discovery of A2A adenosine receptor ligands” (J Med Chem, 2010)
Active and inactive are the calls of the source. The calls are words filed in the database; no cut-off is given here.

What was measured:
[1] = target: T1, Adenosine receptor A1 (Homo sapiens) (UniProt P30542); assay: Displacement of [3H]R-PIA from human recombinant adenosine A1 receptor expressed in CHO cells at 20 uM after 60 mins by scintillation counting; format: cell-based
T1 sequence (whole entry): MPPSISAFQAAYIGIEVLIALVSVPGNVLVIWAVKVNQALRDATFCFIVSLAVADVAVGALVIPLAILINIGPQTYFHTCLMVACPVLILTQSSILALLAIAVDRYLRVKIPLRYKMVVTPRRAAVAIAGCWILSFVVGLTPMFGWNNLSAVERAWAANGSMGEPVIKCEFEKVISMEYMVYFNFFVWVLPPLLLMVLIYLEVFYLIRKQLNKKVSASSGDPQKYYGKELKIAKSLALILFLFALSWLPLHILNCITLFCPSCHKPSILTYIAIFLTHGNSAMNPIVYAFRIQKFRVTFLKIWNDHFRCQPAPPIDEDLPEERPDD

[2] = target: Adenosine receptor A2a (Homo sapiens, UniProt P29274); assay: Displacement of [3H]CGS21680 from human recombinant adenosine A2A receptor expressed in HEK293 cells after 60 mins by scintillation counting; format: cell-based
[3] = target: T2, Adenosine receptor A3 (Homo sapiens) (UniProt P0DMS8); assay: Displacement of [125I]I-AB-MECA from human recombinant adenosine A3 receptor expressed in CHO cells at 20 uM after 60 mins by gamma counting
T2 sequence (whole entry): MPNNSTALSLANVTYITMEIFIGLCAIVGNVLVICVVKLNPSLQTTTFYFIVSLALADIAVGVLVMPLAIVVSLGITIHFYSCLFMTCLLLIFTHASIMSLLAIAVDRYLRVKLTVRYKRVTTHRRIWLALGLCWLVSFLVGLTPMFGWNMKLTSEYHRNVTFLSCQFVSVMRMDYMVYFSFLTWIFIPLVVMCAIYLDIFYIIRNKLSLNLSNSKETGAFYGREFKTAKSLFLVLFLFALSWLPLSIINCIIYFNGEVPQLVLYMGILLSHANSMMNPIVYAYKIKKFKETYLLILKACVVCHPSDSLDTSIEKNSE

[4] = target: Cruzipain (Trypanosoma cruzi) (UniProt P25779); assay: Inhibition of Trypanosoma cruzi cruzain at 10 uM preincubated for 5 mins before substrate addition by spectrophotometry; details: in the assay text read “spectrofluorimetry” for “spectrophotometry”
In short: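 Enzyme (0.8 nM) preincubated with compound 5 min in 100 mM sodium acetate pH 5.5, 5 mM DTT, with and without 0.1% Triton X-100; started with Z-FR-AMC (2.5 μM final, enzyme 0.4 nM final), 0.5% DMSO; fluorescence ex 355/em 460 nm over 5 min; duplicates, DMSO controls.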

[5] = Colloidal aggregation at 10 uM by dynamic light scattering assay; format: physicochemical
In short: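 Compounds diluted from concentrated DMSO stocks into filtered 50 mM KPi, pH 7.0; particle formation checked by dynamic light scattering with 826.6 nm laser at 100% power, detector angle 90°.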

[6] = Inhibition of beta-lactamase AmpC preincubated for 5 mins before substrate addition by spectrophotometry
In short: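 In 50 mM potassium phosphate pH 7.0, 1 nM enzyme incubated 5 min with compound at 10 μM (0.1% DMSO); CENTA added to 92 μM final; absorbance at 405 nm followed for 5 min; duplicates with DMSO controls.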

[7] = species on record: Homo sapiens; assay: Selectivity ratio of Ki for human recombinant adenosine A1 receptor to KI for human recombinant adenosine A2A receptor
[8] = species on record: Homo sapiens; assay: Selectivity ratio of Ki for human recombinant adenosine A3 receptor to KI for human recombinant adenosine A2A receptor

Chain of Cruzipain (Trypanosoma cruzi) (P25779 123-467 limits assumed): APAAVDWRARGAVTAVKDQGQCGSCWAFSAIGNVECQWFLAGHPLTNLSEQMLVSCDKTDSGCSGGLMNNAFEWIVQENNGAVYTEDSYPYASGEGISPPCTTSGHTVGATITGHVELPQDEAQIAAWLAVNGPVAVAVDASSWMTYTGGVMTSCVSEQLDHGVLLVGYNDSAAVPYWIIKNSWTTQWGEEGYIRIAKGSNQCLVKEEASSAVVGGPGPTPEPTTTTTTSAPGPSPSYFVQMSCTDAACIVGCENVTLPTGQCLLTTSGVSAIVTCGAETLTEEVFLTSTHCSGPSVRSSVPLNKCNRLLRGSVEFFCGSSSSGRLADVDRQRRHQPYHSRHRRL
Chain of Adenosine receptor A2a (P29274 whole entry): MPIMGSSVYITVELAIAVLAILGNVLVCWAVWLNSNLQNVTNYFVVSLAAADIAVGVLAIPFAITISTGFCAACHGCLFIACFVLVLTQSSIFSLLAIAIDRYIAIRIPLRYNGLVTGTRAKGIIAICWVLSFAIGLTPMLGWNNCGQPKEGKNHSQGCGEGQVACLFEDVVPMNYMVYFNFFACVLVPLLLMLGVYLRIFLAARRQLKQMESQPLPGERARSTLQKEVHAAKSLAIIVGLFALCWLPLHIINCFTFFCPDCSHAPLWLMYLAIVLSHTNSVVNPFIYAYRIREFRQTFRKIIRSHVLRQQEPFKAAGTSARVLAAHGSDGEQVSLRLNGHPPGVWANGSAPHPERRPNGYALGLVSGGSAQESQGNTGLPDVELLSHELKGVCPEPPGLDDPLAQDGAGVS

| Activity [1] [%] | Ki [2] [nM] | Activity [3] [%] | Activity [4] | Activity [5] | inhibition [6] | Ratio Ki [7] | Ratio Ki [8] | Compound |
| --- | --- | --- | --- | --- | --- | --- | --- | --- |
| 19 | 400 | 16 |  |  |  |  |  | Cc1cc(C)nc(NC(=N)NCCc2c[nH]c3ccccc23)n1 |
| 12 | 1300 | 15 | inactive | Not Active |  |  |  | Cc1ccc2nc(Nc3nc(C)cc(C)n3)[nH]c2c1 |
| 4 | 3600 | 37 |  |  |  |  |  | COc1ccc(-c2cc(=O)[nH]c(Nc3ccccc3)n2)cc1OC |
| 15 | 8800 | 8 |  |  |  |  |  | CNc1ccccc1C(=O)/N=C(\N)Nc1nc(C)c2ccccc2n1 |
|  | 5900 |  |  |  |  |  |  | NC(=NCCc1c[nH]c2ccccc12)Nc1ncccn1 |
|  | 200 |  |  | Active |  |  |  | Cc1cc(C)nc(NC(N)=NCCc2c[nH]c3ccc(F)cc23)n1 |
| 3 |  | 21 |  |  |  |  |  | Cc1cc(C)nc(NC(=N)NCCc2ccsc2)n1 |
| 25 |  | 18 | Active |  | inactive | 50 | 50 | Cc1cc(C)nc(NC(=N)NCCc2c[nH]c3ccc(F)cc23)n1 |
|  |  |  | inactive |  | inactive |  |  | Cc1cccc(O[C@H](C)C(=O)Nc2nc(-c3ccccc3)n[nH]2)c1 |
|  |  |  |  | Not Active |  |  |  | Cc1cccc(O[C@H](C)C(=O)Nc2nnc(-c3ccccc3)[nH]2)c1 |
| 10 | 900 | 9 |  |  |  |  |  | COc1ccc(CCNC(=N)Nc2nc(C)cc(C)n2)cc1 |
| 4 |  | 8 |  |  |  |  |  | N=C(NCCc1c[nH]c2ccccc12)Nc1ncccn1 |
| 5 | 2700 | 28 | inactive | Not Active |  |  |  | COc1ccc2c(c1)oc1c(-c3ccncc3)c(C#N)c(N)c(C#N)c12 |
|  | 400 |  |  |  |  |  |  | Cc1cc(C)nc(NC(N)=NCCc2ccsc2)n1 |
| 6 | 1200 | 17 |  |  |  |  |  | Cc1cccc(Nc2nc3c([nH]2)c(=O)n(C)c(=O)n3C)c1 |
| 5 | 600 | 20 |  |  |  |  |  | COc1ccc2c(CCNC(=N)Nc3nc(C)cc(C)n3)c[nH]c2c1 |
